Data set [1] has as its system Canis familiaris. The data set can be described thus: Inhibition of gastrin tetrapeptide-induced gastric secretion in beagle dog assessed as volume at 8 mg/kg administered directly into stomach via gastric cannula measured after 2 hrs of stimulation. It counts as functional. Particulars: Canis lupus familiaris. Put shortly: (§1)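 Conscious female beagles (5-9 kg) with chronic gastric fistula. Dose in 50 mL 1% methylcellulose was put into the stomach via the cannula 1 h before gastrin tetrapeptide 64 µg/kg sc (from 640 µg/mL in 30% Me2SO); controls got vehicle. Juice was collected for 2 h. Volume was measured, titratable acid obtained by titration to pH 7 with 0.01 N NaOH, and total acid taken as volume × concentration.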

Data set [2] relates to Canis familiaris. The experiment in a line: Inhibition of 2-deoxy-D-glucose-induced gastric secretion in beagle dog assessed as volume at 16 mg/kg administered directly into stomach via gastric cannula measured after 2 hrs of stimulation. It counts as functional. Particulars: Canis lupus familiaris. In short, it runs like this:
(§2)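 Female beagles (5-9 kg), nonanesthetized, with chronic gastric fistula. Test agent was given in 50 mL 1% methylcellulose through the gastric cannula, with vehicle controls, 1 h before 2-deoxy-D-glucose 200 mg/kg sc in saline. The 2 h collection was measured for volume and for acid by titration to pH 7 with 0.01 N NaOH; total acid was calculated as volume × concentration.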

Data set [3] relates to Canis familiaris. The experiment in a line: Inhibition of gastrin tetrapeptide-induced gastric secretion in beagle dog at 8 mg/kg administered directly into stomach via gastric cannula measured after 2 hrs of stimulation. It counts as functional. To be noted: Canis lupus familiaris. Put shortly: as §1
For data set [4], the system named is Canis familiaris. The data set can be described thus: Inhibition of histamine-induced gastric secretion in beagle dog assessed as total acid output at 32 mg/kg administered directly into stomach via gastric cannula measured after 2 hrs of stimulation. It counts as functional. Particulars: Canis lupus familiaris. Put shortly: (§3)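 Fistulated conscious female beagles (5-9 kg) got the dose intragastrically via cannula in 50 mL 1% methylcellulose, with vehicle controls. Histamine 64 µg base/kg sc (diphosphate in saline) was given 1 h later. Output over 2 h was assessed as volume, titratable acid (titration to pH 7, 0.01 N NaOH) and total acid output (volume × concentration).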

The test system of data set [5] is Canis familiaris. The data set can be described thus: Inhibition of gastrin tetrapeptide-induced gastric secretion in beagle dog assessed as total acid output at 8 mg/kg administered directly into stomach via gastric cannula measured after 2 hrs of stimulation. To be noted: Canis lupus familiaris. In kind it is functional. In short, it runs like this:
as §1

The subject of data set [6] is Canis familiaris. The data set can be described thus: Inhibition of 2-deoxy-D-glucose-induced gastric secretion in beagle dog assessed as volume at 8 mg/kg administered directly into stomach via gastric cannula measured after 2 hrs of stimulation. It counts as functional. To be noted: Canis lupus familiaris. Put shortly:
as §2

Data set [7] deals with Canis familiaris. The experiment in a line: Inhibition of gastrin tetrapeptide-induced gastric secretion in beagle dog assessed as titratable acid at 16 mg/kg administered directly into stomach via gastric cannula measured after 2 hrs of stimulation. In kind it is functional. To be noted: Canis lupus familiaris. Put shortly: as §1
In data set [8] the test system is Canis familiaris. The data set can be described thus: Inhibition of 2-deoxy-D-glucose-induced gastric secretion in beagle dog assessed as titratable acid at 8 mg/kg administered directly into stomach via gastric cannula measured after 2 hrs of stimulation. To be noted: Canis lupus familiaris. In kind it is functional. Put shortly:
as §2

The test system of data set [9] is Canis familiaris. The experiment in a line: Inhibition of 2-deoxy-D-glucose-induced gastric secretion in beagle dog assessed as total acid output at 16 mg/kg administered directly into stomach via gastric cannula measured after 2 hrs of stimulation. In kind it is functional. Particulars: Canis lupus familiaris. Put shortly:
as §2

Data set [10] relates to Canis familiaris. The data set can be described thus: Inhibition of 2-deoxy-D-glucose-induced gastric secretion in beagle dog assessed as titratable acid at 16 mg/kg administered directly into stomach via gastric cannula measured after 2 hrs of stimulation. It counts as functional. To be noted: Canis lupus familiaris. Put shortly:
as §2

Data set [11] concerns Canis familiaris. The data set can be described thus: Toxicity in beagle dog assessed as emesis administered directly into stomach via gastric cannula. In kind it is organism-based, Canis lupus familiaris. Particulars: in vivo, other.
For data set [12], the system named is Canis familiaris. The experiment in a line: Inhibition of 2-deoxy-D-glucose-induced gastric secretion in beagle dog assessed as total acid output at 8 mg/kg administered directly into stomach via gastric cannula measured after 2 hrs of stimulation. It counts as functional. To be noted: Canis lupus familiaris. Put shortly:
as §2

The test system of data set [13] is Canis familiaris. The experiment in a line: Inhibition of histamine-induced gastric secretion in beagle dog assessed as titratable acid at 32 mg/kg administered directly into stomach via gastric cannula measured after 2 hrs of stimulation. It counts as functional. Particulars: Canis lupus familiaris. In short, it runs like this: as §3
For data set [14], the system named is Canis familiaris. The experiment in a line: Toxicity in beagle dog assessed as tachycardia administered directly into stomach via gastric cannula. In kind it is organism-based, Canis lupus familiaris. Particulars: in vivo, other.
Data set [15] has as its system Canis familiaris. The data set can be described thus: Inhibition of gastrin tetrapeptide-induced gastric secretion in beagle dog assessed as total acid output at 16 mg/kg administered directly into stomach via gastric cannula measured after 2 hrs of stimulation. It counts as functional. Particulars: Canis lupus familiaris. In short, it runs like this:
as §1

Data set [16] deals with Canis familiaris. The experiment in a line: Inhibition of gastrin tetrapeptide-induced gastric secretion in beagle dog assessed as volume at 16 mg/kg administered directly into stomach via gastric cannula measured after 2 hrs of stimulation. It counts as functional. Particulars: Canis lupus familiaris. In short, it runs like this:
as §1

The subject of data set [17] is Canis familiaris. The data set can be described thus: Inhibition of histamine-induced gastric secretion in beagle dog assessed as volume at 32 mg/kg administered directly into stomach via gastric cannula measured after 2 hrs of stimulation. Particulars: Canis lupus familiaris. It counts as functional. Put shortly: as §3
The test system of data set [18] is Canis familiaris. The experiment in a line: Toxicity in beagle dog assessed as gastric bleeding administered directly into stomach via gastric cannula. It counts as organism-based, Canis lupus familiaris. To be noted: in vivo, other.
The subject of data set [19] is Canis familiaris. The data set can be described thus: Inhibition of gastrin tetrapeptide-induced gastric secretion in beagle dog assessed as titratable acid at 8 mg/kg administered directly into stomach via gastric cannula measured after 2 hrs of stimulation. It counts as functional. Particulars: Canis lupus familiaris. In short, it runs like this: as §1
Data set [20] concerns Canis familiaris. The experiment in a line: Inhibition of gastrin tetrapeptide-induced gastric secretion in beagle dog at 16 mg/kg administered directly into stomach via gastric cannula measured after 2 hrs of stimulation. It counts as functional. To be noted: Canis lupus familiaris. Put shortly:
as §1

In data set [21] the test system is Canis familiaris. The experiment in a line: Inhibition of gastrin tetrapeptide-induced gastric secretion in beagle dog at 32 mg/kg administered directly into stomach via gastric cannula measured after 2 hrs of stimulation. Particulars: Canis lupus familiaris. It counts as functional. Put shortly: as §1
Data set [22] can be described thus: Dissociation constant, apparent pKa of the compound in 20% EtOH/H2O. In kind it is physicochemical. To be noted: read-out: Apparent_pKa. In short, it runs like this:
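Potentiometric titration in 20% EtOH–H2O with a glass-calomel electrode. Sample was titrated directly with 0.5 N NaOH, or dissolved with excess NaOH and back-titrated with 0.5 N HCl. pKa was read as the pH at the half-neutralization point of the curve.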

For data set [23], the system named is Canis familiaris. The data set can be described thus: Inhibition of gastrin tetrapeptide-induced gastric secretion in beagle dog assessed as volume at 32 mg/kg administered directly into stomach via gastric cannula measured after 2 hrs of stimulation. In kind it is functional. Particulars: Canis lupus familiaris. Put shortly:
as §1

Data set [24] relates to Canis familiaris. The data set can be described thus: Inhibition of gastrin tetrapeptide-induced gastric secretion in beagle dog assessed as total acid output at 32 mg/kg administered directly into stomach via gastric cannula measured after 2 hrs of stimulation. To be noted: Canis lupus familiaris. It counts as functional. In short, it runs like this: as §1
Data set [25] deals with Canis familiaris. The data set can be described thus: Inhibition of gastrin tetrapeptide-induced gastric secretion in beagle dog assessed as titratable acid at 32 mg/kg administered directly into stomach via gastric cannula measured after 2 hrs of stimulation. To be noted: Canis lupus familiaris. It counts as functional. Put shortly:
as §1

`Cl.N=C(CS)NCC12CC3CC(CC(C3)C1)C2`: the inhibition in vivo at 8 mg/kg in the data set on Canis familiaris [1] turned out to be 7%; in the data set on Canis familiaris [3], 47%; in the data set with Canis familiaris [5], 8%; in the data set on Canis familiaris [6] it was 31%; in the data set on Canis familiaris [8], 18%; in the data set with Canis familiaris [12] it was 42%. Besides, the inhibition in vivo at 8 mg/kg in the data set with Canis familiaris [19] came out at 0%. Moreover, the inhibition in vivo at 16 mg/kg stood at 79% in the data set on Canis familiaris [2]; 91% with Canis familiaris [7]; 97% in the data set on Canis familiaris [9]; 85% in the data set with Canis familiaris [10]; 83% in the data set with Canis familiaris [15]; 74% with Canis familiaris [16]. Besides, in the data set on Canis familiaris [20], 16 mg/kg produced 74% inhibition in vivo. Moreover, the inhibition in vivo at 32 mg/kg in the data set on Canis familiaris [4] stood at 55%; in the data set on Canis familiaris [13] it was 40%; in the data set with Canis familiaris [17], 36%. Moreover, the Activity result with Canis familiaris [11], in the data set with Canis familiaris [14] and in the data set with Canis familiaris [18] was “Toxic” throughout.
As for `Cl.N=C(CCS)NCc1ccccc1`, at 32 mg/kg the inhibition in vivo in the data set on Canis familiaris [21] was 42%. The Activity entry in the data set on Canis familiaris [11], in the data set with Canis familiaris [14] and with Canis familiaris [18] was “Toxic” throughout. This compound yielded an inhibition in vivo at 16 mg/kg in the data set on Canis familiaris [20] of 18%.
For `N=C(CSCc1ccccc1)NC[C@@H]1C[C@H]2CC[C@H]1C2` (relative stereo; 51), the Activity result in the data set on Canis familiaris [11], in the data set on Canis familiaris [14] and in the data set with Canis familiaris [18] was “Toxic” throughout. Moreover, the pKa in data set [22] was 11. For the same compound, in the data set on Canis familiaris [20], the inhibition in vivo at 16 mg/kg is 19%.
Take `CNC(=S)NCCSCc1[nH]cnc1C` [METIAMIDE]: the figures for the inhibition in vivo at 32 mg/kg in the data set on Canis familiaris [23], with Canis familiaris [24] and in the data set with Canis familiaris [25] were 83%, 90% and 70%, respectively. Also, the inhibition in vivo at 16 mg/kg turned out to be 91% with Canis familiaris [7], 64% with Canis familiaris [15] and 65% in the data set on Canis familiaris [16].

Source of the values: ChEMBL document CHEMBL3227926, “2-Mercaptoacetamidines as gastric antisecretory agents” (J Med Chem, 1979).
